Active and inactive are the calls of the source. The calls are words filed in the database; no cut-off is given here.

This is an account of results in ChEMBL document CHEMBL3098117, “Identification and optimization of an aminoalcohol-carbazole series with antimalarial properties” (ACS Med Chem Lett, 2013).

For data set [1], the system named is Plasmodium falciparum. Briefly: Antimalarial activity against Plasmodium falciparum K1 infected in human RBC after 72 hrs by hypoxanthine incorporation assay in presence of serum albumin. As to conditions: for IC50: K1, 72 h. Type of data set: functional, organism-based. In outline: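 Mixture of drug, human red blood cells and P. falciparum incubated 3 days (72 h) with serum albumin present; growth read as hypoxanthine incorporation.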

The target in a further data set is T1, Cytochrome P450 1A2 (Homo sapiens, UniProt P05177).
T1 sequence (P05177 whole entry): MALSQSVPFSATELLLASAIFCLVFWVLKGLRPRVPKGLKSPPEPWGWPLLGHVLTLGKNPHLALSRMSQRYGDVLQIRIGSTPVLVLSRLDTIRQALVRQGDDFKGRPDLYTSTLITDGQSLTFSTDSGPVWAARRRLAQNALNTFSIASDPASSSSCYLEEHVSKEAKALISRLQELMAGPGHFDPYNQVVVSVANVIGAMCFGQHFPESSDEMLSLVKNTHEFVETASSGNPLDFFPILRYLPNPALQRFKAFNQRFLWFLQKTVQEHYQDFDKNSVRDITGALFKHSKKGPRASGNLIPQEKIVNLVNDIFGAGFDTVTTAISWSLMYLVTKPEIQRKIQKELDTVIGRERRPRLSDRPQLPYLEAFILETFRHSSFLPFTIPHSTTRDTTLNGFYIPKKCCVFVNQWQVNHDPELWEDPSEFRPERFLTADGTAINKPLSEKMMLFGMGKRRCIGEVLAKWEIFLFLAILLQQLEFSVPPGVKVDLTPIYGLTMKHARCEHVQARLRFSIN
Briefly: Inhibition of human recombinant CYP1A2 expressed in baculovirus-infected insect cells preincubated for 15 mins followed by substrate addition measured after 30 mins by luminescence assay. Type of data set: ADME. As to conditions: recombinant enzyme, 0.5 h.

The target in a further data set is Cytochrome P450 2C9 (Homo sapiens, UniProt P11712). Briefly: Inhibition of human recombinant CYP2C9 expressed in baculovirus-infected insect cells preincubated for 15 mins followed by substrate addition measured after 30 mins by luminescence assay. As to conditions: recombinant enzyme, 0.5 h. The data set is classed as ADME.
Cytochrome P450 2C9, sequence (P11712 whole entry): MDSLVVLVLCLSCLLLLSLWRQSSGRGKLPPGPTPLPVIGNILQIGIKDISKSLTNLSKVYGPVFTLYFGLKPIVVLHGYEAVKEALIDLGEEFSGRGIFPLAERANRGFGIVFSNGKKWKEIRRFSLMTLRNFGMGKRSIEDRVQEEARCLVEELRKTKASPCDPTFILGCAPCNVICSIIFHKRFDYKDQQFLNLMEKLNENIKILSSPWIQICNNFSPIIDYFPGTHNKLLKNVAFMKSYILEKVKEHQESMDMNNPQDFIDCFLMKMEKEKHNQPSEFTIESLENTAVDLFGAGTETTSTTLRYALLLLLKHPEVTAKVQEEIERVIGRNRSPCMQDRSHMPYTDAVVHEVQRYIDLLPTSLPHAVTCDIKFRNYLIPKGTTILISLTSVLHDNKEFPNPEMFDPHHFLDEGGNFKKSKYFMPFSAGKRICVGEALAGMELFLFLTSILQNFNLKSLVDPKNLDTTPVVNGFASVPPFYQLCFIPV
The target in another data set is T2, Cytochrome P450 2B6 (Homo sapiens, UniProt P20813).
T2 sequence (P20813 whole entry): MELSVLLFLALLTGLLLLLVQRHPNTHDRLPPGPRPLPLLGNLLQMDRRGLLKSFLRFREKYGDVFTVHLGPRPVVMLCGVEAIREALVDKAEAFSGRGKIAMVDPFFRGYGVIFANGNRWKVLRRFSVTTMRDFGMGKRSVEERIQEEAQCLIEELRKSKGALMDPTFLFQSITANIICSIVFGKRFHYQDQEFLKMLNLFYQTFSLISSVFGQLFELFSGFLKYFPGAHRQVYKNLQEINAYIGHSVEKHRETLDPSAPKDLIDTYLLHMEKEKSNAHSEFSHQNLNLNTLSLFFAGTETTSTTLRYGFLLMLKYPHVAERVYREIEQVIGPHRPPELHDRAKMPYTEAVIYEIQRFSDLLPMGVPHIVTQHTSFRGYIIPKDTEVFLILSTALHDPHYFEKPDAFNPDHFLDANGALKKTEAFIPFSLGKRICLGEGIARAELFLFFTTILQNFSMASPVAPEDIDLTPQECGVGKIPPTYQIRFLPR
As to the kind of experiment: Inhibition of human recombinant CYP2B6 expressed in baculovirus-infected insect cells preincubated for 15 mins followed by substrate addition measured after 30 mins by luminescence assay. Type of data set: ADME. As to conditions: recombinant enzyme, 0.5 h.

For another data set, the target named is Cytochrome P450 2C19 (Homo sapiens, UniProt P33261). Briefly: Inhibition of human recombinant CYP2C19 expressed in baculovirus-infected insect cells preincubated for 15 mins followed by substrate addition measured after 30 mins by luminescence assay. The data set is classed as ADME. The conditions noted are these: recombinant enzyme, 0.5 h.
Cytochrome P450 2C19, sequence (P33261 whole entry): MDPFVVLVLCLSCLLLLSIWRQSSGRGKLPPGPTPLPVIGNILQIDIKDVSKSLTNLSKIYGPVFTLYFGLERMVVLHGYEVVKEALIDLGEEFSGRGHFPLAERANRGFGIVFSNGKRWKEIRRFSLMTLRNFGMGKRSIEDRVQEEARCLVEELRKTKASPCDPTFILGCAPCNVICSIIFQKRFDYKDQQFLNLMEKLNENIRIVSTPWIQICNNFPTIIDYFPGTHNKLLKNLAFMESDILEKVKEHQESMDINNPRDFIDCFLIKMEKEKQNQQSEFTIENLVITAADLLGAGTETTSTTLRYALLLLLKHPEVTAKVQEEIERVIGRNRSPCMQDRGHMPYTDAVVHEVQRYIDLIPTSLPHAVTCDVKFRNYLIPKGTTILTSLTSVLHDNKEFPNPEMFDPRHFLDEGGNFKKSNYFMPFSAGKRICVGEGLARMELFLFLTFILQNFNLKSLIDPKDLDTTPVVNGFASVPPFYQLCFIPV
A further data set has as its target Cytochrome P450 2D6 (Homo sapiens, UniProt P10635). Briefly: Inhibition of human recombinant CYP2D6 expressed in baculovirus-infected insect cells preincubated for 15 mins followed by substrate addition measured after 30 mins by luminescence assay. The data set is classed as ADME. The conditions noted are these: recombinant enzyme, 0.5 h.
Data set [2] deals with Voltage-gated inwardly rectifying potassium channel KCNH2 (Homo sapiens, UniProt Q12809). As to the kind of experiment: Inhibition of human ERG expressed in CHO cells. The data set is classed as cell-based.
Voltage-gated inwardly rectifying potassium channel KCNH2, sequence (Q12809 whole entry): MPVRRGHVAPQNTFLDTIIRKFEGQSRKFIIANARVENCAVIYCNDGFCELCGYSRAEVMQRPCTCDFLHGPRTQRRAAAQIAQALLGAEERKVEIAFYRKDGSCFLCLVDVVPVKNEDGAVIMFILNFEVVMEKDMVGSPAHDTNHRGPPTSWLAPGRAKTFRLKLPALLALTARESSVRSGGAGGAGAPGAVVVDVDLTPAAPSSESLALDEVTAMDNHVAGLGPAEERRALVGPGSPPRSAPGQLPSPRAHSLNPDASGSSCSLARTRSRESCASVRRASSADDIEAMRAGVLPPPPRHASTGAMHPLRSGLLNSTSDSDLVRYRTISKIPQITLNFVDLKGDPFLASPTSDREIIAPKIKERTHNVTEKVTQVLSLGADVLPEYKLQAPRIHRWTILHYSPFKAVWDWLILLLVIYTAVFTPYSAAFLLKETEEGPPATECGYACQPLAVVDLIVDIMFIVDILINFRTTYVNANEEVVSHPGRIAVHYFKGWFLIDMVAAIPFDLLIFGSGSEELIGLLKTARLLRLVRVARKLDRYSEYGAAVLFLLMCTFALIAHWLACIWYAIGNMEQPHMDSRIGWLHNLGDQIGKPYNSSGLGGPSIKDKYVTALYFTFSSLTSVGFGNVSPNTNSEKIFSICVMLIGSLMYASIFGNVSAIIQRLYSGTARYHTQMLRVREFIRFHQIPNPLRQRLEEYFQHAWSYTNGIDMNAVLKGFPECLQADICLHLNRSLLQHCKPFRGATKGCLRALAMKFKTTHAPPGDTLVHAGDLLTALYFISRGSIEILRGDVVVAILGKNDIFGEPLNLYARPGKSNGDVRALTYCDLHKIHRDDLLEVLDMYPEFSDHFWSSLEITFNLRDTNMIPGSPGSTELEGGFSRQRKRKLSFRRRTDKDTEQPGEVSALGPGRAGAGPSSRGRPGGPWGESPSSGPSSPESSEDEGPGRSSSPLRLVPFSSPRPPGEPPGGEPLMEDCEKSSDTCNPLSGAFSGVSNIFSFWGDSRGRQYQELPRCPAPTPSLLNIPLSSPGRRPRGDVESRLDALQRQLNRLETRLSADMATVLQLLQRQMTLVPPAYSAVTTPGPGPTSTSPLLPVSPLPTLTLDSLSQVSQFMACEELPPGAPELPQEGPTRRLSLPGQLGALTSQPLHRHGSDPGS
Another data set deals with Cytochrome P450 3A4 (Homo sapiens, UniProt P08684). As to the kind of experiment: Inhibition of human recombinant CYP3A4 expressed in baculovirus-infected insect cells preincubated for 15 mins followed by substrate addition measured after 30 mins by luminescence assay. Type of data set: ADME. The conditions noted are these: recombinant enzyme, 0.5 h.
Cytochrome P450 3A4, sequence (P08684 whole entry): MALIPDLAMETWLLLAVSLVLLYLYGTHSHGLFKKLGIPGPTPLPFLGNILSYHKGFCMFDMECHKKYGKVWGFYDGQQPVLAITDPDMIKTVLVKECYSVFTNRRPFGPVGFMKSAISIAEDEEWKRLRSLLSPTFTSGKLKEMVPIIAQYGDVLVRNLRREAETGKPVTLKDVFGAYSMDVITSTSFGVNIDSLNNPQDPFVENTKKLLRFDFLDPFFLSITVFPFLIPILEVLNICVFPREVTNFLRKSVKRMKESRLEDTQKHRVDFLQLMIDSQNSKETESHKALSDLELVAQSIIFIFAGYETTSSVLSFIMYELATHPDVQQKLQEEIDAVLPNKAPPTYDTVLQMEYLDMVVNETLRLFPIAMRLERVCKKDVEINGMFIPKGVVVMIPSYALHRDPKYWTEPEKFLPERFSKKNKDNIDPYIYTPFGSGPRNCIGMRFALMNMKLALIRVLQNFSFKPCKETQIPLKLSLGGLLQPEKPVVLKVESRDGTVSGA
In a further data set the target is T3, Cytochrome P450 2C8 (Homo sapiens, UniProt P10632).
T3 sequence (P10632 whole entry): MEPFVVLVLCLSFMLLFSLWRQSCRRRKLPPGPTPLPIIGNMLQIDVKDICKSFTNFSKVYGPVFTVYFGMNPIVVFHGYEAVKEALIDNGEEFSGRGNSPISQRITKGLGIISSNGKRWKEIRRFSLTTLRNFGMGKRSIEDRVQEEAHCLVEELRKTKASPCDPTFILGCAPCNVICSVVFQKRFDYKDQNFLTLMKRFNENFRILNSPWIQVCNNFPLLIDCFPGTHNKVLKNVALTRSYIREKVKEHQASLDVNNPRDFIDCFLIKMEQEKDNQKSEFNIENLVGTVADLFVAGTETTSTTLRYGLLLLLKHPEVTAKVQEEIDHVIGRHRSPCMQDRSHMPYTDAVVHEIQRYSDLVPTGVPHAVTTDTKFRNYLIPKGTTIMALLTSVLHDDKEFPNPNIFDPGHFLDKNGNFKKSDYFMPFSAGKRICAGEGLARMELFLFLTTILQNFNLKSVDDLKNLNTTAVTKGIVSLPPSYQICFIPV
Briefly: Inhibition of human recombinant CYP2C8 expressed in baculovirus-infected insect cells preincubated for 15 mins followed by substrate addition measured after 30 mins by luminescence assay. The data set is classed as ADME. The conditions noted are these: recombinant enzyme, 0.5 h.

For data set [3], the system named is Plasmodium berghei. Briefly: Antimalarial activity against Plasmodium berghei ANKA expressing GFP infected in NMRI mouse assessed as mean survival days at 100 mg/kg/day, po qd for 4 days measured at 24 hrs after last dose. The data set is classed as functional. In outline:
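P. berghei-infected mice dosed orally once daily on days 0–3, starting 4 h postinfection, in groups of 3, 10, 30 and 100 mg/kg/day. Red blood cell parasitemia and plasma exposure measured on day 4, 24 h after the last dose. Mean survival days then monitored over 26 further days.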

For data set [4], the system named is Plasmodium falciparum. Briefly: Antimalarial activity against chloroquine, pyrimethamine, quinine-resistant Plasmodium falciparum V1S. The data set is classed as functional. The conditions noted are these: VS/1.
In data set [5] the test system is Plasmodium falciparum. As to the kind of experiment: Antimalarial activity against chloroquine, pyrimethamine, cycloguanil-resistant Plasmodium falciparum 7G8. The data set is classed as functional, organism-based.
Data set [6] relates to Plasmodium falciparum. Briefly: Antimalarial activity against chloroquine, pyrimethamine, sulfadoxine, quinine and mefloquine-sensitive Plasmodium falciparum D6. The data set is classed as functional, organism-based.
Data set [7] relates to Plasmodium falciparum. As to the kind of experiment: Antimalarial activity against chloroquine and pyrimethamine-resistant Plasmodium falciparum K1. Type of data set: functional, organism-based. The procedure, abridged: (§1)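 P. falciparum cultured with test drug in human red blood cells for 3 days. Growth read out as hypoxanthine incorporation.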
Data set [8] can be described thus: AUC in NMRI mouse at 1 mg/kg, iv and 5 mg/kg, po by LC-MS/MS analysis. Type of data set: ADME, organism-based. The conditions noted are these: plasma.
A short description of data set [9]: Cmax in NMRI mouse at 1 mg/kg, iv and 5 mg/kg, po by LC-MS/MS analysis. Type of data set: ADME, organism-based. The conditions noted are these: in vivo.
In data set [10] the test system is Plasmodium berghei. Briefly: Antimalarial activity against Plasmodium berghei ANKA expressing GFP infected in po dosed NMRI mouse assessed as reduction in parasitemia administered qd for 4 days measured at 24 hrs after last dose. Type of data set: functional. The procedure, abridged:
(§2)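 P. berghei-infected mice dosed orally once daily on days 0–3, first dose 4 h postinfection, at 3, 10, 30 and 100 mg/kg/day. Red blood cell parasitemia and plasma exposure measured on day 4, 24 h after last dose; ED50 derived from dose-response; survival then monitored for 26 further days as mean survival days.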

Data set [11] in a line: Terminal half life in NMRI mouse at 5 mg/kg, po by LC-MS/MS analysis. As to conditions: in vivo, read-out: beta t1/2 (converted). The data set is classed as ADME, organism-based. On the set-up: dose 5 mg/kg, route oral.
Data set [12] has as its system Plasmodium falciparum. As to the kind of experiment: Antimalarial activity against mefloquine-resistant Plasmodium falciparum TM91C235. The data set is classed as functional, organism-based.
The nature of data set [13]: Volume of distribution at steady state in NMRI mouse at 1 mg/kg, iv by LC-MS/MS analysis. Type of data set: ADME, organism-based. The conditions noted are these: in vivo, read-out: Vdss. On the set-up: dose 1 mg/kg, route intravenous.
Data set [14] relates to Plasmodium berghei. Briefly: Antimalarial activity against Plasmodium berghei ANKA expressing GFP infected in NMRI mouse assessed as reduction in parasitemia at 100 mg/kg/day, po qd for 4 days measured at 24 hrs after last dose relative to control. The data set is classed as functional. Set-up: scale not given: the % may be the effect or the level left. In outline: as §2

Data set [15] has as its system Plasmodium falciparum. As to the kind of experiment: Antimalarial activity against drug-sensitive Plasmodium falciparum NF54. Type of data set: functional, organism-based.
For data set [16], the system named is Plasmodium falciparum. As to the kind of experiment: Antimalarial activity against chloroquine, pyrimethamine, sulfadoxine and quinine-resistant Plasmodium falciparum W2. The data set is classed as functional, organism-based.
Data set [17] is described as follows: Oral bioavailability in NMRI mouse at 5 mg/kg by LC-MS/MS analysis. Type of data set: ADME, organism-based. The conditions noted are these: in vivo.
Data set [18] relates to Plasmodium falciparum. Briefly: Antimalarial activity against chloroquine-resistant Plasmodium falciparum K1 infected in human RBC. Type of data set: functional, organism-based. The procedure, abridged:
as §1

Cytochrome P450 2D6, sequence (P10635 whole entry): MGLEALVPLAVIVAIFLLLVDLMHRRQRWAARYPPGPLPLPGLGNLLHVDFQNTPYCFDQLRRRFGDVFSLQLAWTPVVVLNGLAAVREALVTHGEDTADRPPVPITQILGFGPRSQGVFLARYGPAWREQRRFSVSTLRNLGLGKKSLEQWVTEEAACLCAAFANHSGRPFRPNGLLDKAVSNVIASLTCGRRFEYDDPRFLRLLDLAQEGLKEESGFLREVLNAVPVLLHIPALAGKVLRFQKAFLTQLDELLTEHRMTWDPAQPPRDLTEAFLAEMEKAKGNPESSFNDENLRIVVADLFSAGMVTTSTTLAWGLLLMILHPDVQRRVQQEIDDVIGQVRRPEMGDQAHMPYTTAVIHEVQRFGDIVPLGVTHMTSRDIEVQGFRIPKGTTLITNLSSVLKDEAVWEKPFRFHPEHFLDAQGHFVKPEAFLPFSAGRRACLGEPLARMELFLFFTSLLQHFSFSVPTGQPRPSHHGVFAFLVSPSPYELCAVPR

On to `Clc1ccc2c(c1)c1cc(Cl)ccc1n2CCCN1CCN(CC2CCCCC2)CC1`, for which, in the data set with Plasmodium falciparum [1], the IC50 – broadly, the midpoint of a concentration-inhibition curve – came to 0.707 µM.
On to `O=C1CN(Cc2ccccc2)CCN1CC(O)Cn1c2ccc(Cl)cc2c2cc(Cl)ccc21` (stereo not given), for which, in the data set with Plasmodium falciparum [1], the IC50 stood at 0.344 µM.
On the same count and under the same terms, in the case of `COC(CN1CCN(Cc2ccccc2)CC1)Cn1c2ccccc2c2ccccc21` (stereo not given) it was 3.31 µM; in that of `FC(CN1CCN(CC2CCCCC2)CC1)Cn1c2ccc(Br)cc2c2cc(Br)ccc21` (stereo not given), 0.106 µM.
Regarding `O[C@H](CNC1CCCCC1)Cn1c2ccc(Br)cc2c2cc(Br)ccc21`, the “inhibition (INH)” value (on Cytochrome P450 1A2; at Cytochrome P450 2C9; at Cytochrome P450 2B6; at Cytochrome P450 2C19; on Cytochrome P450 2D6; in data set [2]) was “Active” in each case. Moreover, the “inhibition (INH)” value at Cytochrome P450 3A4 and on Cytochrome P450 2C8 was “Active” in each case. Moreover, the result in the data set with Plasmodium falciparum [1] was Active.
On to `OC(CN1CCN(CC2CCCCC2)CC1)Cn1c2ccc(Cl)cc2c2cc(Cl)ccc21` (stereo not given), for which the outcome in the data set on Plasmodium berghei [3], in the data set with Plasmodium falciparum [4], with Plasmodium falciparum [5], in the data set on Plasmodium falciparum [6], with Plasmodium falciparum [7] and in the data set with Plasmodium falciparum [12] was Active. The outcome with Plasmodium falciparum [15] and in the data set with Plasmodium falciparum [16] was Active. The half-maximal inhibitory concentration (IC50) in the data set with Plasmodium falciparum [1] was found to be 0.016 µM. Further, the AUC (usually concentration integrated over time) in data set [8] is 1580 ng·h/mL. Moreover, in [9], the Cmax (as a rule, the peak of the concentration-time curve) came to 135 ng/mL. Also, the Activity entry is “Dose dependent effect” with Plasmodium berghei [10] and 99.93% in the data set with Plasmodium berghei [14]. The ED50 – broadly, the midpoint of the dose-response relation – with Plasmodium berghei [10] came to 34.5 mg/kg/day. Also, in [11], the half-life was 8 h. Moreover, the Vd in data set [13] came to 15 L/kg. Further, the bioavailability (commonly the share of a dose that reaches the circulation, judged against a reference dose that is usually intravenous) in data set [17] came to 50%.
As for `OC(CN1CCN(Cc2ccccc2)CC1)Cn1c2ccc(Br)cc2c2cc(Br)ccc21` (stereo not given), the IC50 in the data set with Plasmodium falciparum [1] was determined as 0.027 µM.
On to `C[C@@H]1CC[C@H]2[C@@H](C)C(=O)O[C@@H]3O[C@@]4(C)CC[C@@H]1[C@]32OO4` [ARTEMISININ], for which the 50% inhibitory concentration (IC50) in the data set with Plasmodium falciparum [18] is 0.0054 µM.
For the compound `O=C(CN1CCN(CC2CCCCC2)CC1)Cn1c2ccc(Cl)cc2c2cc(Cl)ccc21`, the concentration for half-maximal inhibition (IC50) with Plasmodium falciparum [1] was 0.448 µM.
The same measure, in the same setting: in the case of `OC(CN1CCN(Cc2ccccc2)CC1)Cn1c2ccccc2c2ccccc21` (stereo not given) it was 0.275 µM.
In the data set on Plasmodium falciparum [18], `CC12CCC(CN(CC(O)Cn3c4ccc(Cl)cc4c4cc(Cl)ccc43)C1)C2(C)C` (stereo not given) yielded an IC50 of 0.057 µM.
In the case of `O[C@@H](CNC1CCCCC1)Cn1c2ccc(Br)cc2c2cc(Br)ccc21`, the “inhibition (INH)” value (on Cytochrome P450 1A2; at Cytochrome P450 2C9; at Cytochrome P450 2B6; on Cytochrome P450 2C19; at Cytochrome P450 2D6; in data set [2]) was “Active” in each case. In addition, the “inhibition (INH)” value at Cytochrome P450 3A4 and on Cytochrome P450 2C8 was “Active” throughout. Further, in the data set with Plasmodium falciparum [1], the result was Active.
With `OC(CN1CCN(Cc2ccccc2)CC1)Cn1c2ccccc2c2cc(Cl)ccc21` (stereo not given), in the data set on Plasmodium falciparum [1], the half-maximal inhibitory concentration (IC50) amounted to 0.165 µM.
